Tb hexokinase – blocks Trypanosoma brucei hexokinase 1 activity; inhibition, % at 10 µM; recombinant TbHK1, G6PDH-coupled NADH A340; 0.11% of 220,000 active; AID 1430;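 active = inhibition of 50% or more in the single-dose primary screen; inactive = inhibition below 50%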
NPY Y2 blocker – antagonists of human neuropeptide Y receptor Y2. P49146. NPY-Y2 expressing cells, antagonist mode. inhibition, % at 2.7 µM. 0.99% of 140,000 active. AID 793;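 note: 0% = vehicle with agonist challenge and 100% = reference antagonist with challenge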
Target sequence (P49146 whole entry, looked up): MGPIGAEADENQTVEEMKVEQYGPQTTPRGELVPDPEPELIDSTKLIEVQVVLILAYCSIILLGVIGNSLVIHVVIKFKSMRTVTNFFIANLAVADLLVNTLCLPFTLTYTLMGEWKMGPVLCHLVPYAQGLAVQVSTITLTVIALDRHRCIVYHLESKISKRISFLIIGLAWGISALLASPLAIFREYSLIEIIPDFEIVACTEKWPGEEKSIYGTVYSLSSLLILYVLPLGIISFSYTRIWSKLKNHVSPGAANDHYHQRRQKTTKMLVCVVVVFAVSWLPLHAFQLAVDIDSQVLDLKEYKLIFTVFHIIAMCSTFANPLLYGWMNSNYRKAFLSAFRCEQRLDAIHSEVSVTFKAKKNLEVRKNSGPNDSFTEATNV
Calpain2 inh – calpain II (pig) inhibition | purified calpain II, fluorogenic peptide substrate, 30 min | inhibition, % at 16 µM | 0.37% of 220,000 active | AID 1236;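 active = inhibition above about 50%, limit read from the data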
NPY-Y1 antag – blocks the human neuropeptide Y Y1 receptor | P25929 | HEK293-CNG Y1 cells, membrane potential fluorescence; NPY at EC95, then isoproterenol | inhibition, % at 3.6 µM | 1% of 200,000 active;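 active = inhibition above the campaign mean inhibition of all tested compounds plus 3 SD, cut at about 20% in these data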;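 note: 0% = DMSO wells given NPY plus isoproterenol and 100% = isoproterenol alone without NPY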
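System: HEK293 cells with Y1 receptor plus CNG channel / Probe or stimulus: NPY 25 nM then isoproterenol 1 µM plus Ro 20-1724 25 µM / Compound: one concentration, 3.6 µM, in 0.4% DMSO / Schedule: compound incubation 1 h at room temperature, readout 45 min post-stimulation / Measured by: membrane potential fluorescence / Read-out: % inhibition of NPY effect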
NPY2 pot ag – potentiates or activates human NPY-Y2 receptor; P49146; cells expressing NPY-Y2, potentiator/agonist read-out; activation, % at 3.6 µM; 0.45% of 220,000 active; AID 1359; in the data active = activation above about 27%;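 note: cells stimulated with NPY near EC25 plus isoproterenol at EC100; 0% = vehicle plus submaximal agonist and 100% = vehicle plus saturating agonist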
NPY1 pot ag – potentiates or activates human NPY-Y1 receptor; NPY-Y1 expressing cells, potentiator/agonist activation; activation, % at 3.6 µM; 0.37% of 220,000 active; AID 1304; in the data active = activation above about 33%, passing the limit was not always enough;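 note: cells stimulated with NPY at EC10 then isoproterenol at EC100; 0% = low agonist plus stimulus and 100% = saturating agonist plus stimulus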
NPY1 antag conf – human NPY-Y1 antagonism, confirmation | shares compounds with NPY-Y1 antag | HEK293-CNG NPY-Y1, membrane potential fluorescence, cAMP; NPY challenge against isoproterenol-raised cAMP | inhibition, % at 3.6 µM | 21% of 1,200 active; in the data active = inhibition above about 20%;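 note: 0% = vehicle with agonist plus stimulus and 100% = stimulus alone without agonist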
NPY-Y2 antag ct – counter-screen for NPY-Y1 antagonists: human NPY-Y2 antagonism; shares compounds with NPY-Y1 antag; HEK293 NPY-Y2 CNG membrane potential fluorescence; cells given NPY, then isoproterenol; inhibition, % at 3.6 µM; 28% of 1,200 active; AID 1255;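 note: 0% = DMSO with agonist challenge and 100% = reference antagonist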
* marks the source's active call; other numbers are inactive results; i = inactive; x = no result shown. Most compounds without a hit are left out; they make up all but 2.3% or so of the library. Cut-off read from the data, not from the text of the source, unless noted: active = inhibition above about 17%; inactive = the rest.

SMILES | Tb hexokinase | NPY Y2 blocker | Calpain2 inh | NPY-Y1 antag | NPY2 pot ag | NPY1 pot ag | NPY1 antag conf | NPY-Y2 antag ct
COc1cccc(C(=O)NC2CCN(CC(=O)Nc3cccc(C)c3C)CC2)c1 | -6 | x | -17 | 3 | -13 | -14 | x | x
CCOC(=O)c1c(C)nc2sccn12 | 3 | -1 | -33 | -5 | 3 | 10 | x | x
NC(=O)COC(=O)CSc1cccc2cccc(Cl)c12 | -11 | x | -24 | 27* | -34 | -48 | 13 | 14
CC(=O)c1ccc(NC(=O)COC(=O)CCc2ccc(S(=O)(=O)N3CCOCC3)cc2)cc1 | -3 | x | -2 | x | 18 | 15 | x | x
COc1ccc(C(=O)c2coc3ccc(O)c(CN4CCCC4)c23)cc1 | 5 | 16 | -11 | 21* | -23 | -39 | 16 | 21*
CCCN(CCC)CCNC(=O)C1CCN(Cc2nc(-c3ccc(Cl)cc3)oc2C)CC1 | 5 | 13 | -11 | 24* | -27 | -54 | 13 | 28*
COc1cccc(-c2noc(C3CCCN(S(=O)(=O)c4cccc(Cl)c4C)C3)n2)c1 (configuration not stated) | 13 | 6 | 31 | 30* | -5 | 2 | 11 | 13
CCCc1cc(C(=O)OC)c(NC(=O)c2cc(C)on2)s1 | -5 | 2 | -59 | 20* | 8 | -20 | 8 | 5
CC(=O)N1CCN(c2nc(CC(C)C)c3c(c2C#N)CCC3)CC1 | -11 | 2 | -173 | 4 | -25 | 7 | x | x
Cc1cc(C)c(S(=O)(=O)Nc2ccc3c4c(cccc24)CC3)c(C)c1 | 5 | 8 | 3 | 23* | -51 | -64 | 9 | 37*
CCOC(=O)c1c(NC(=O)C2C3C=CC(C3)C2C(=O)O)sc2c1CCC(CC)C2 (configuration not stated) | 0 | 4 | -4 | 0 | 2 | 18 | x | x
O=C(O)c1ccc(N(c2ccccc2)c2ccccc2)cc1 | -4 | 14 | -144 | 27* | -37 | -40 | 21* | 16
CCOC(=O)CNC(c1ccccc1)c1cc(Br)ccc1NC(C)=O (configuration not stated) | 3 | x | 23 | 47* | -17 | -39 | 5 | 7
CCc1ccccc1NC(=O)/C(=C/c1ccco1)c1ccccc1 | -8 | 2 | 15 | 22* | 0 | 6 | 3 | 3
O=c1c2c(-c3ccccc3)csc2nc2c3ccccc3c(NCCN3CCOCC3)nn12 | -10 | x | -341 | 32* | -36 | -63 | 27* | 40*
O=[N+]([O-])c1ccc(-c2cn3c(n2)CCC3)cc1 | -22 | x | -15 | x | -2 | 14 | x | x
Cc1cccc(NC(=O)c2cc(N3CCOCC3)nc3ccccc23)c1 | -8 | 4 | -136 | 16 | -14 | -69 | x | x
CCOC(=O)c1nn(-c2ccccc2)c(C#N)c1N | -7 | x | i | -7 | -6 | -14 | x | x
CCC(C)(C(=O)NC1CCCCC1)N(Cc1cccs1)C(=O)c1ccccn1 (configuration not stated) | -3 | x | -7 | 22* | 2 | -5 | 5 | 7
CCCOc1ccc(Cn2c(=O)oc3ccc(C)cc32)cc1OC | 3 | 4 | -2 | 32* | -29 | -42 | 6 | 8
COCCCNCCOc1ccccc1-c1ccccc1 | 8 | 14 | 16 | 7 | 4 | -21 | x | x
CCS(=O)(=O)c1ccc(O)c(NC(=O)Nc2ccc(C(C)(C)C)cc2)c1 | -3 | x | -19 | x | 15 | 22 | x | x
CC(C)NCC(O)COc1ccc(CC(N)=O)cc1 (configuration not stated) | -1 | 2 | 8 | -1 | 15 | 14 | x | x
COc1ccc(OC)c(NC(=O)CCc2c[nH]c3ccccc23)c1 | 0 | x | 3 | -4 | 8 | 4 | x | x
